Reference: ChEMBL document CHEMBL1156448, “Identification of an efficacy switch region in the ghrelin receptor responsible for interchange between agonism and inverse agonism” (J Biol Chem, 2007)
Blank lines part the entries; values can stand above or below the compound they belong to.

Key:
[1] = target: T1, Growth hormone secretagogue receptor type 1 (Homo sapiens, UniProt Q92847, D99K); test: Agonist activity at human ghrelin receptor Asp2:20Lys(Asp99) mutant expressed in african green monkey COS7 cells assessed as inhibition of inositol phosphate accumulation; type: functional, cell-based, COS-7
T1 sequence (Q92847 whole entry D99K): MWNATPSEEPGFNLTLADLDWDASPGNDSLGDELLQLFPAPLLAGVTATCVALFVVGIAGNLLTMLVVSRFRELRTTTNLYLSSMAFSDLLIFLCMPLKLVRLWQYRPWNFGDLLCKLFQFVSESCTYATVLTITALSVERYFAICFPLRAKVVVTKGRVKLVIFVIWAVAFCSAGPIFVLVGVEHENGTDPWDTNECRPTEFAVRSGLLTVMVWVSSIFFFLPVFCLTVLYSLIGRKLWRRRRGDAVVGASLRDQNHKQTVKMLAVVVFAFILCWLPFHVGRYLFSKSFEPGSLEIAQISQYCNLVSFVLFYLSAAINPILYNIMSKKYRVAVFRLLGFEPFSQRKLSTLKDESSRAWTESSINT
Outline: (§1)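 COS-7 cells transiently transfected (calcium phosphate with chloroquine; receptor cDNA 20 μg/75 cm2, the amount giving maximal basal signaling), labelled one day later for 24 h with 5 μCi myo-[3H]inositol. Preincubated in HEPES buffer pH 7.4 with 10 mm LiCl, 30 min at 37 °C, then exposed to various peptide concentrations, 45 min at 37 °C. Inositol phosphates recovered on anion-exchange resin; duplicates; EC50 by nonlinear regression.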

[2] = target: T2, Growth hormone secretagogue receptor type 1 (Homo sapiens, UniProt Q92847); test: Agonist activity at human ghrelin receptor Asp2:20Asn(Asp99) mutant expressed in african green monkey COS7 cells assessed as inhibition of inositol phosphate accumulation; type: functional, cell-based; conditions: cos-7; outline: as §1
Target sequence in this assay (Q92847 whole entry, looked up): as the sequence (Q92847 whole entry D99K) above, with K99D counted along it

[3] = target: T2, Growth hormone secretagogue receptor type 1; test: Inverse agonist activity at human wild type ghrelin receptor expressed in african green monkey COS7 cells assessed as inhibition of constitutively stimulated inositol phosphate accumulation; type: functional, cell-based, COS-7; outline: as §1
Target sequence in this assay (Q92847 whole entry): as the sequence (Q92847 whole entry D99K) above, with K99D counted along it

[4] = target: T2, Growth hormone secretagogue receptor type 1; test: Displacement of [35S]MK677 from human ghrelin receptor expressed in african green monkey COS7 cells; type: cell-based, COS-7
Target sequence in this assay (Q92847 whole entry): as the sequence (Q92847 whole entry D99K) above, with K99D counted along it

[5] = target: T2, Growth hormone secretagogue receptor type 1; test: Inverse agonist activity at human ghrelin receptor expressed in african green monkey COS7 cells assessed as constitutively stimulated inositol phosphate accumulation; type: functional, cell-based, COS-7
Target sequence in this assay (Q92847 whole entry): as the sequence (Q92847 whole entry D99K) above, with K99D counted along it

[6] = target: T3, Growth hormone secretagogue receptor type 1 (Homo sapiens, UniProt Q92847, Q120A); test: Inverse agonist activity at human ghrelin receptor Gln3:05Ala(Gln120) mutant expressed in african green monkey COS7 cells assessed as inhibition of constitutively stimulated inositol phosphate accumulation; type: functional, cell-based, COS-7; outline: as §1
T3 sequence (Q92847 whole entry Q120A): as the sequence (Q92847 whole entry D99K) above, with K99D, Q120A counted along it

[7] = target: T4, Growth hormone secretagogue receptor type 1 (Homo sapiens, UniProt Q92847, S123A); test: Inverse agonist activity at human ghrelin receptor Ser3:08Ala(Ser123) mutant expressed in african green monkey COS7 cells assessed as inhibition of constitutively stimulated inositol phosphate accumulation; type: functional, cell-based, COS-7; outline: as §1
T4 sequence (Q92847 whole entry S123A): as the sequence (Q92847 whole entry D99K) above, with K99D, S123A counted along it

[8] = target: T5, Growth hormone secretagogue receptor type 1 (Homo sapiens, UniProt Q92847, E124Q); test: Inverse agonist activity at human ghrelin receptor Glu3:09Gln(Glu124) mutant expressed in african green monkey COS7 cells assessed as inhibition of constitutively stimulated inositol phosphate accumulation; type: functional, cell-based, COS-7; outline: as §1
T5 sequence (Q92847 whole entry E124Q): as the sequence (Q92847 whole entry D99K) above, with K99D, E124Q counted along it

[9] = target: T6, Growth hormone secretagogue receptor type 1 (Homo sapiens, UniProt Q92847, S174A); test: Inverse agonist activity at human ghrelin receptor Ser4:16Ala(Ser174) mutant expressed in african green monkey COS7 cells assessed as inhibition of constitutively stimulated inositol phosphate accumulation; type: functional, cell-based, COS-7; outline: as §1
T6 sequence (Q92847 whole entry S174A): as the sequence (Q92847 whole entry D99K) above, with K99D, S174A counted along it

[10] = target: T7, Growth hormone secretagogue receptor type 1 (Homo sapiens, UniProt Q92847, M213A); test: Inverse agonist activity at human ghrelin receptor Met5:05Ala(Met213) mutant expressed in african green monkey COS7 cells assessed as inhibition of constitutively stimulated inositol phosphate accumulation; type: functional, cell-based, COS-7; outline: as §1
T7 sequence (Q92847 whole entry M213A): as the sequence (Q92847 whole entry D99K) above, with K99D, M213A counted along it

[11] = target: T8, Growth hormone secretagogue receptor type 1 (Homo sapiens, UniProt Q92847, V216A); test: Inverse agonist activity at human ghrelin receptor Val5:08Ala(Val216) mutant expressed in african green monkey COS7 cells assessed as inhibition of constitutively stimulated inositol phosphate accumulation; type: functional, cell-based, COS-7; outline: as §1
T8 sequence (Q92847 whole entry V216A): as the sequence (Q92847 whole entry D99K) above, with K99D, V216A counted along it

[12] = target: T9, Growth hormone secretagogue receptor type 1 (Homo sapiens, UniProt Q92847, S217A); test: Inverse agonist activity at human ghrelin receptor Ser5:09Ala(Ser217) mutant expressed in african green monkey COS7 cells assessed as inhibition of constitutively stimulated inositol phosphate accumulation; type: functional, cell-based, COS-7; outline: as §1
T9 sequence (Q92847 whole entry S217A): as the sequence (Q92847 whole entry D99K) above, with K99D, S217A counted along it

[13] = target: T10, Growth hormone secretagogue receptor type 1 (Homo sapiens, UniProt Q92847, F220A); test: Inverse agonist activity at human ghrelin receptor Phe5:12Ala(Phe220) mutant expressed in african green monkey COS7 cells assessed as inhibition of constitutively stimulated inositol phosphate accumulation; type: functional, cell-based, COS-7; outline: as §1
T10 sequence (Q92847 whole entry F220A): as the sequence (Q92847 whole entry D99K) above, with K99D, F220A counted along it

[14] = target: T11, Growth hormone secretagogue receptor type 1 (Homo sapiens, UniProt Q92847, R283Q); test: Inverse agonist activity at human ghrelin receptor Arg6:20Gln(Arg283) mutant expressed in african green monkey COS7 cells assessed as inhibition of constitutively stimulated inositol phosphate accumulation; type: functional, cell-based, COS-7; outline: as §1
T11 sequence (Q92847 whole entry R283Q): as the sequence (Q92847 whole entry D99K) above, with K99D, R283Q counted along it

[15] = target: T12, Growth hormone secretagogue receptor type 1 (Homo sapiens, UniProt Q92847, N305A); test: Inverse agonist activity at human ghrelin receptor Asn7:02Ala(Asn305) mutant expressed in african green monkey COS7 cells assessed as inhibition of constitutively stimulated inositol phosphate accumulation; type: functional, cell-based, COS-7; outline: as §1
T12 sequence (Q92847 whole entry N305A): as the sequence (Q92847 whole entry D99K) above, with K99D, N305A counted along it

[16] = target: T2, Growth hormone secretagogue receptor type 1; test: Inverse agonist activity at human ghrelin receptor Phe7:06Leu(Phe306) mutant expressed in african green monkey COS7 cells assessed as inhibition of constitutively stimulated inositol phosphate accumulation; type: functional, cell-based; conditions: cos-7; outline: as §1
Target sequence in this assay (Q92847 whole entry, looked up): as the sequence (Q92847 whole entry D99K) above, with K99D counted along it

[17] = target: T13, Growth hormone secretagogue receptor type 1 (Homo sapiens, UniProt Q92847, F312A); test: Inverse agonist activity at human ghrelin receptor Phe7:09Ala(Phe312) mutant expressed in african green monkey COS7 cells assessed as inhibition of constitutively stimulated inositol phosphate accumulation; type: functional, cell-based, COS-7; outline: as §1
T13 sequence (Q92847 whole entry F312A): as the sequence (Q92847 whole entry D99K) above, with K99D, F312A counted along it

[18] = target: T14, Growth hormone secretagogue receptor type 1 (Homo sapiens, UniProt Q92847, F119S); test: Agonist activity at human ghrelin receptor Phe3:04Ser(phe119) mutant expressed in african green monkey COS7 cells assessed as stimulation of constitutively stimulated inositol phosphate accumulation
T14 sequence (Q92847 whole entry F119S): as the sequence (Q92847 whole entry D99K) above, with K99D, F119S counted along it

[19] = target: T15, Growth hormone secretagogue receptor type 1 (Homo sapiens, UniProt Q92847, I178A); test: Agonist activity at human ghrelin receptor Ile4:20Ala(Ile178) mutant expressed in african green monkey COS7 cells assessed as stimulation of constitutively stimulated inositol phosphate accumulation
T15 sequence (Q92847 whole entry I178A): as the sequence (Q92847 whole entry D99K) above, with K99D, I178A counted along it

[20] = target: T2, Growth hormone secretagogue receptor type 1; test: Agonist activity at human wild type ghrelin receptor expressed in african green monkey COS7 cells assessed as stimulation of constitutively stimulated inositol phosphate accumulation; type: functional, cell-based, COS-7
Outline: (§2)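 COS-7 cells transiently transfected (calcium phosphate with chloroquine, cDNA amount giving maximal basal signaling, 20 μg/75 cm2). After 1 day, labeled 24 h with 5 μCi myo-[3H]inositol. Washed in HEPES buffer pH 7.4, preincubated 30 min at 37 °C with 10 mM LiCl, then exposed to peptide concentrations for 45 min at 37 °C. Formic acid extraction, anion-exchange purification. Duplicate determinations. EC50 by nonlinear regression.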
Target sequence in this assay (Q92847 whole entry): as the sequence (Q92847 whole entry D99K) above, with K99D counted along it

[21] = target: T2, Growth hormone secretagogue receptor type 1; test: Agonist activity at human ghrelin receptor Asp2:20Asn(Asp99) mutant expressed in african green monkey COS7 cells assessed as stimulation of constitutively stimulated inositol phosphate accumulation; type: functional, cell-based; conditions: cos-7; outline: as §2
Target sequence in this assay (Q92847 whole entry, looked up): as the sequence (Q92847 whole entry D99K) above, with K99D counted along it

[22] = target: T1, Growth hormone secretagogue receptor type 1; test: Agonist activity at human ghrelin receptor Asp2:20Lys(Asp99) mutant expressed in african green monkey COS7 cells assessed as stimulation of constitutively stimulated inositol phosphate accumulation; type: functional, cell-based, COS-7; outline: as §2
[23] = target: T14, Growth hormone secretagogue receptor type 1; test: Agonist activity at human ghrelin receptor Phe3:04Ser(phe119) mutant expressed in african green monkey COS7 cells assessed as stimulation of constitutively stimulated inositol phosphate accumulation; type: functional, cell-based, COS-7; outline: as §2
[24] = target: T3, Growth hormone secretagogue receptor type 1; test: Agonist activity at human ghrelin receptor Gln3:05Ala(Gln120) mutant expressed in african green monkey COS7 cells assessed as stimulation of constitutively stimulated inositol phosphate accumulation; type: functional, cell-based, COS-7; outline: as §2
[25] = target: T5, Growth hormone secretagogue receptor type 1; test: Agonist activity at human ghrelin receptor Glu3:09Gln(Glu124) mutant expressed in african green monkey COS7 cells assessed as stimulation of constitutively stimulated inositol phosphate accumulation; type: functional, cell-based, COS-7; outline: as §2
[26] = target: T6, Growth hormone secretagogue receptor type 1; test: Agonist activity at human ghrelin receptor Ser4:16Ala(Ser174) mutant expressed in african green monkey COS7 cells assessed as stimulation of constitutively stimulated inositol phosphate accumulation; type: functional, cell-based, COS-7; outline: as §2
[27] = target: T15, Growth hormone secretagogue receptor type 1; test: Agonist activity at human ghrelin receptor Ile4:20Ala(Ile178) mutant expressed in african green monkey COS7 cells assessed as stimulation of constitutively stimulated inositol phosphate accumulation; type: functional, cell-based, COS-7; outline: as §2
[28] = target: T7, Growth hormone secretagogue receptor type 1; test: Agonist activity at human ghrelin receptor Met5:05Ala(Met213) mutant expressed in african green monkey COS7 cells assessed as stimulation of constitutively stimulated inositol phosphate accumulation; type: functional, cell-based, COS-7; outline: as §2
[29] = target: T8, Growth hormone secretagogue receptor type 1; test: Agonist activity at human ghrelin receptor Val5:08Ala(Val216) mutant expressed in african green monkey COS7 cells assessed as stimulation of constitutively stimulated inositol phosphate accumulation; type: functional, cell-based, COS-7; outline: as §2
[30] = target: T9, Growth hormone secretagogue receptor type 1; test: Agonist activity at human ghrelin receptor Ser5:09Ala(Ser217) mutant expressed in african green monkey COS7 cells assessed as stimulation of constitutively stimulated inositol phosphate accumulation; type: functional, cell-based, COS-7; outline: as §2
[31] = target: T10, Growth hormone secretagogue receptor type 1; test: Agonist activity at human ghrelin receptor Phe5:12Ala(Phe220) mutant expressed in african green monkey COS7 cells assessed as stimulation of constitutively stimulated inositol phosphate accumulation; type: functional, cell-based, COS-7; outline: as §2
[32] = target: Growth hormone secretagogue receptor type 1 (Homo sapiens, UniProt Q92847, F279A); test: Agonist activity at human ghrelin receptor Phe6:16Ala(Phe279) mutant expressed in african green monkey COS7 cells assessed as stimulation of constitutively stimulated inositol phosphate accumulation; type: functional, cell-based, COS-7; outline: as §2
Growth hormone secretagogue receptor type 1 (Homo sapiens, UniProt Q92847, F279A), sequence (Q92847 whole entry F279A): as the sequence (Q92847 whole entry D99K) above, with K99D, F279A counted along it

[33] = target: T11, Growth hormone secretagogue receptor type 1; test: Agonist activity at human ghrelin receptor Arg6:20Gln(Arg283) mutant expressed in african green monkey COS7 cells assessed as stimulation of constitutively stimulated inositol phosphate accumulation; type: functional, cell-based, COS-7; outline: as §2
[34] = target: T12, Growth hormone secretagogue receptor type 1; test: Agonist activity at human ghrelin receptor Asn7:02Ala(Asn305) mutant expressed in african green monkey COS7 cells assessed as stimulation of constitutively stimulated inositol phosphate accumulation; type: functional, cell-based, COS-7; outline: as §2
[35] = target: T2, Growth hormone secretagogue receptor type 1; test: Agonist activity at human ghrelin receptor Phe7:06Leu(Phe306) mutant expressed in african green monkey COS7 cells assessed as stimulation of constitutively stimulated inositol phosphate accumulation; type: functional, cell-based; conditions: cos-7; outline: as §2
Target sequence in this assay (Q92847 whole entry, looked up): as the sequence (Q92847 whole entry D99K) above, with K99D counted along it

[36] = target: T13, Growth hormone secretagogue receptor type 1; test: Agonist activity at human ghrelin receptor Phe7:09Ala(Phe312) mutant expressed in african green monkey COS7 cells assessed as stimulation of constitutively stimulated inositol phosphate accumulation; type: functional, cell-based, COS-7; outline: as §2
[37] = target: T4, Growth hormone secretagogue receptor type 1; test: Inverse agonist activity at human ghrelin receptor Ser3:08Ala(Ser123) mutant expressed in african green monkey COS7 cells assessed as inhibition of constitutively stimulated inositol phosphate accumulation

IC50 [1]: > 1000 nM
IC50 [2]: > 1000 nM
IC50 [3]: 32 nM
IC50 [4]: 13 nM
IC50 [5]: 36 nM
IC50 [6]: > 1000 nM
IC50 [7]: 21 nM
IC50 [8]: > 1000 nM
IC50 [9]: 2.6 nM
IC50 [10]: 29 nM
IC50 [11]: 27 nM
IC50 [12]: 83 nM
IC50 [13]: 19 nM
IC50 [14]: > 1000 nM
IC50 [15]: 61 nM
IC50 [16]: > 1000 nM
IC50 [17]: > 1000 nM
EC50 [18]: 60 nM
EC50 [19]: 43 nM
SMILES: CC(C)C[C@H](NC(=O)[C@H](CC(C)C)NC(=O)[C@@H](Cc1c[nH]c2ccccc12)NC(=O)[C@H](Cc1ccccc1)NC(=O)[C@@H](Cc1c[nH]c2ccccc12)NC(=O)[C@@H](N)CCCCN)C(N)=O

IC50 [4]: 210 nM
IC50 [5]: 112 nM
SMILES: CC(C)C[C@H](NC(=O)[C@H](CC(C)C)NC(=O)[C@@H](Cc1c[nH]c2ccccc12)NC(=O)[C@H](Cc1ccccc1)NC(=O)[C@@H](Cc1c[nH]c2ccccc12)NC(=O)[C@@H](CCCNC(=N)N)NC(=O)[C@H]1CCCN1C(=O)[C@@H](N)CC(=O)O)C(N)=O

IC50 [20]: 15 nM
IC50 [21]: > 1000 nM
IC50 [22]: > 1000 nM
IC50 [23]: 41 nM
IC50 [24]: > 1000 nM
IC50 [25]: > 1000 nM
IC50 [26]: 6.1 nM
IC50 [27]: 160 nM
IC50 [28]: 0.35 nM
IC50 [29]: > 1000 nM
IC50 [30]: 14 nM
IC50 [31]: > 1000 nM
IC50 [32]: > 1000 nM
IC50 [33]: > 1000 nM
IC50 [34]: 15 nM
IC50 [35]: 81 nM
IC50 [36]: > 1000 nM
IC50 [4]: 53 nM
IC50 [5]: 15 nM
IC50 [37]: 28 nM
SMILES: CC(C)C[C@H](NC(=O)[C@H](CC(C)C)NC(=O)[C@@H](Cc1c[nH]c2ccccc12)NC(=O)[C@H](Cc1ccccc1)NC(=O)[C@@H](Cc1c[nH]c2ccccc12)NC(=O)[C@H](C)N)C(N)=O
